Test results reported in ChEMBL document CHEMBL1165950, “Design and synthesis of new potent anticancer pyrazoles with high FLT3 kinase inhibitory selectivity” (Bioorg Med Chem, 2010).

How the values were obtained:
Format in all cases: functional
[1] = test system: NCI/ADR-RES; test: Cytotoxicity against human NCI/ADR-RES cells assessed as cell growth at 100 nM after 48 hrs by sulforhodamine B assay; conditions: read-out: Activity
[2] = test system: BT-549; test: Cytotoxicity against human BT549 cells assessed as cell growth at 0.001 uM after 48 hrs by sulforhodamine B assay; conditions: BT-549, 48 h, read-out: Activity
Procedure, shortened: (§1)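 NCI-60 five-dose screen. Cells were grown in RPMI 1640 with 5% FBS and 2 mM L-glutamine, plated at 5000–40,000 cells/well and preincubated for 24 h. Time-zero plates were TCA-fixed. DMSO-solubilized drug was added at five concentrations (10-fold or ½-log serial dilutions) for 48 h at 37 °C, 5% CO2. Cells were TCA-fixed, stained with 0.4% SRB and read at 515 nm. Percent growth used time-zero, control and test absorbances.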

[3] = test system: DU-145; test: Cytotoxicity against human DU145 cells assessed as cell growth at 100 nM after 48 hrs by sulforhodamine B assay; conditions: DU-145, 48 h, read-out: Activity
[4] = test system: MDA-MB-231; test: Cytotoxicity against human MDA-MB-231 cells assessed as cell growth at 100 nM after 48 hrs by sulforhodamine B assay; conditions: MDA-MB-231, 48 h, read-out: Activity
[5] = test system: MDA-MB-435; test: Cytotoxicity against human MDA-MB-435 cells assessed as cell growth at 10 uM; conditions: read-out: Activity
Procedure, shortened: (§2)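 NCI-60 screen: cells grown in RPMI 1640 with 5% FBS and 2 mM L-glutamine, plated at 5000–40,000 cells/well according to doubling time, and preincubated 24 h at 37 °C, 5% CO2. The single 10 µM dose (DMSO stock) was added, then incubated 48 h. Cells were TCA-fixed and stained with 0.4% SRB, read at 515 nm, and growth % calculated against time-zero and control plates.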

[6] = test system: OVCAR-3; test: Cytotoxicity against human OVCAR-3 cells assessed as cell growth at 10 uM; conditions: read-out: Activity; procedure, shortened: as §2
[7] = test system: NCI/ADR-RES; test: Cytotoxicity against human NCI/ADR-RES cells assessed as cell growth at 10 uM; conditions: read-out: Activity; procedure, shortened: as §2
[8] = test system: UO-31; test: Cytotoxicity against human UO31 cells assessed as cell growth at 10 uM; conditions: read-out: Activity; procedure, shortened: as §2
[9] = test system: CCRF-CEM; test: Cytotoxicity against human CCRF-CEM cells assessed as cell growth at 0.001 uM after 48 hrs by sulforhodamine B assay; conditions: read-out: Activity; procedure, shortened: as §1
[10] = test system: LOX IMVI; test: Cytotoxicity against human LOXIMVI cells assessed as cell growth at 1 uM after 48 hrs by sulforhodamine B assay; conditions: read-out: Activity
[11] = test system: NCI/ADR-RES; test: Cytotoxicity against human NCI/ADR-RES cells assessed as cell growth at 0.01 uM after 48 hrs by sulforhodamine B assay; conditions: read-out: Activity
[12] = test system: NCI-H322M; test: Cytotoxicity against human NCI-H322M cells assessed as cell growth at 0.001 uM after 48 hrs by sulforhodamine B assay; conditions: read-out: Activity
[13] = test system: UACC-62; test: Cytotoxicity against human UACC62 cells assessed as cell growth at 0.001 uM after 48 hrs by sulforhodamine B assay; conditions: UACC-62, 48 h, read-out: Activity
[14] = test system: NCI/ADR-RES; test: Cytotoxicity against human NCI/ADR-RES cells assessed as cell growth at 0.001 uM after 48 hrs by sulforhodamine B assay; conditions: read-out: Activity
[15] = test system: K562; test: Growth inhibition of human K562 cells after 48 hrs by sulforhodamine B assay; conditions: K562, 48 h
Procedure, shortened: (§3)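 NCI 60-cell screen, five-dose mode. Cells grown in RPMI 1640 with 5% FBS and 2 mM L-glutamine and plated at 5000-40,000 cells/well according to doubling time. After 24 h preincubation, a Tz plate was TCA-fixed. Five concentrations (10-fold or 1/2 log dilutions) were applied for 48 h at 37 °C. SRB staining read at 515 nm. IC50 taken from [(Ti-Tz)/(C-Tz)]×100 = 50.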

[16] = test system: NCI-H23; test: Growth inhibition of human NCI-H23 cells after 48 hrs by sulforhodamine B assay; conditions: NCI-H23, 48 h; procedure, shortened: as §3
[17] = test system: KM12; test: Growth inhibition of human KM12 cells after 48 hrs by sulforhodamine B assay; conditions: KM12, 48 h; procedure, shortened: as §3
[18] = test system: NCI/ADR-RES; test: Growth inhibition of human NCI/ADR-RES cells after 48 hrs by sulforhodamine B assay; procedure, shortened: as §3
[19] = test system: HL-60(TB); test: Cytotoxicity against human HL-60(TB) cells assessed as cell growth at 100 nM after 48 hrs by sulforhodamine B assay; conditions: HL-60, 48 h, read-out: Activity
Procedure, shortened: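 NCI 60-cell panel. Cells are grown in RPMI 1640 with 5% FBS and 2 mM L-glutamine, seeded at 5000–40,000 cells/well according to doubling time, and preincubated 24 h. Time-zero plates are TCA-fixed. Compound from DMSO stock is given at five 10-fold or 1/2-log concentrations for 48 h at 37 °C, 5% CO2. Suspension cells are fixed with 80% TCA (final 16%) and SRB-stained, with absorbance at 515 nm. Percent growth is derived from Tz, control and test readings.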

[20] = test system: NCI-H322M; test: Cytotoxicity against human NCI-H322M cells assessed as cell growth at 100 nM after 48 hrs by sulforhodamine B assay; conditions: read-out: Activity
[21] = test system: A498; test: Growth inhibition of human A498 cells after 48 hrs by sulforhodamine B assay; conditions: A498, 48 h
Procedure, shortened: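 NCI five-dose SRB assay in RPMI 1640 with 5% FBS and 2 mM L-glutamine. Cells were preincubated 24 h, then exposed 48 h at 37 °C to five concentrations (10-fold or half-log serial dilutions from DMSO stocks). TCA fixation, SRB staining, and absorbance at 515 nm followed. IC50 was taken where [(Ti−Tz)/(C−Tz)]×100 = 50, with Tz as time-zero cell density.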

[22] = test system: SN12C; test: Growth inhibition of human SN12C cells after 48 hrs by sulforhodamine B assay; procedure, shortened: as §3
[23] = test system: A549; test: Cytotoxicity against human A549 cells assessed as cell growth at 10 uM; conditions: read-out: Activity
Procedure, shortened: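 Single-dose NCI-60 screen at 10 µM. Cells were grown in RPMI 1640 with 5% FBS and 2 mM L-glutamine, then treated for 48 h at 37 °C. Protein was measured by SRB staining with absorbance at 515 nm. Percentage growth was recorded, and inhibition percentage was calculated as 100 minus growth percentage.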

[24] = test system: MDA-MB-468; test: Cytotoxicity against human MDA-MB-468 cells assessed as cell growth at 1 uM after 48 hrs by sulforhodamine B assay; conditions: MDA-MB-468, 48 h, read-out: Activity
[25] = test system: TK-10; test: Cytotoxicity against human TK10 cells assessed as cell growth at 10 uM after 48 hrs by sulforhodamine B assay; conditions: TK-10, 48 h, read-out: Activity
[26] = Cytotoxicity against human Hs 578T cells assessed as cell growth at 10 uM after 48 hrs by sulforhodamine B assay; conditions: read-out: Activity
[27] = read-out: LC50 (the source's name)

SMILES: Cc1cc(O)cc(-c2nn(CC#N)cc2-c2ccnc(-c3ccc(Oc4ccccc4)cc3)c2)c1
- growth at 0.1 µM [1]: 95%
- growth at 0.001 µM [2]: 96%
- growth at 0.1 µM [3]: 86%
- growth at 0.1 µM [4]: 85%
- growth at 10 µM [5]: 60.5%
- growth at 10 µM [6]: 96%
- growth at 10 µM [7]: 37.9%
- growth at 10 µM [8]: 46.9%
- growth at 0.001 µM [9]: 96%
- growth at 1 µM [10]: -91%
- growth at 0.01 µM [11]: 96%
- growth at 0.001 µM [12]: 94%
- growth at 0.001 µM [13]: 92%
- growth at 0.001 µM [14]: 105%
- GI50 [15]: 4.87 µM
- LC50 (50% net cell kill) [15]: > 100 µM
- TGI [15]: 6.02 µM
- GI50 [16]: 1.94 µM
- TGI [16]: 3.97 µM
- CC50 [16, 27]: 8.13 µM
- GI50 [17]: 1.92 µM
- TGI [17]: 4.87 µM
- CC50 [17, 27]: 15.3 µM
- GI50 [18]: 2.06 µM
- TGI [18]: 4.56 µM
- CC50 [18, 27]: 15.8 µM
- growth at 0.1 µM [19]: 92%
- growth at 0.1 µM [20]: 95%
- GI50 [21]: 3.87 µM
- LC50 [21]: 44.1 µM
- TGI [21]: 16.7 µM
- GI50 [22]: 1.8 µM
- LC50 [22]: 9.01 µM
- TGI [22]: 4.02 µM
- growth at 10 µM [23]: 42%
- growth at 1 µM [24]: -62%
- growth at 10 µM [25]: -89%
- growth at 10 µM [26]: -49%
